{"source": "the RNAGym collection of RNA variant scans (doi:10.1126/science.aae0568)", "parents": {"B1": {"name": "tRNA (parent)", "chain": "GUUCCGUUGGCGUAAUGGUAACGCGUCUCCCUCCUAAGGAGAAGACUGCGGGUUCGAGUCCCGUACGGAACG"}}, "note": "Variants at the floor of the assay were thinned out."}
{"variants_of": "B1", "assay": "yeast fitness relative to wild type (ratio to wild type); higher = fitter; tRNA-Arg(CCU), competitive growth, 37 C, YPD", "how_it_was_run": "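Genotype frequency changes were the basis for Darwinian fitness relative to wild type. The frequencies came from 100-nucleotide paired-end sequencing of gene amplicons from the start population and each end population of pooled yeast strains with tRNA-Arg(CCU) gene variants at the native locus. Competition ran in YPD at 37°C for 24 hours in six replicates, genotypes needed ≥ 100 starting reads, and estimates < 0.5 were set to 0.5.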"}
{"variant": "GUUCCGUUGGCGUAAUGGUAAAGCGUCGCCGUCCUAAGGAGUAGACUGCGGGUUCGAGUCCCGUACGGAACG", "note": "[C22A U28G C31G A42U]", "yeast fitness": "≤ 0.5"}
{"variant": "GUUCCGUUGGCGUAAUGGUAAAGCGUCGCCGUCCUAAGGAGUAGACUGCGGGUUCGACUCCCGUACGGAACG", "note": "[C22A U28G C31G A42U G58C]", "yeast fitness": "≤ 0.5"}
{"variant": "GUUCCGUUGGCGUAAUGGUAAAGCGUCGCCCUCCUAAGGAGAAGACUGAGGGUUCGAGUCACGUACGGAACG", "note": "[C22A U28G C49A C61A]", "yeast fitness": "≤ 0.5"}
{"variant": "GUUCCGUUGGCGUAAUGGUAAAGCGUCGCCCUCCUAAGGAGAAGACUGCGGGUUCGACUCCCGCACGGAACG", "note": "[C22A U28G G58C U64C]", "yeast fitness": "≤ 0.5"}
{"variant": "GUUCCGUUGGCGUAAUGGUAAAGCGUCGCCCUCCAAAGGAGAAGACUGCGGGUUCGAGUCCCGUACGGAACG", "note": "[C22A U28G U35A]", "yeast fitness": 0.571}
{"variant": "GUUCCGUUGGCGUAAUGGUAAAGCGUCUCCCGCCUAUGGAGAAGACUGCGGGUUCGAGUCCCGUACGGAACG", "note": "[C22A U32G A37U]", "yeast fitness": "≤ 0.5"}
{"variant": "GUUCCGUUGGCGUAAUGGUAAAGCGUCUCCCUCCAAGGGAGAAGACUGCGGGUUCGAAUCCCGUACGGAACG", "note": "[C22A U35A A37G G58A]", "yeast fitness": "≤ 0.5"}
{"variant": "GUUCCGUUGGCGUAAUGGUAAAGCGUCUCCCUCCAAAGGAGAAGACUGCGGGUUCGAGUCCCGUACGGAUCG", "note": "[C22A U35A A70U]", "yeast fitness": "≤ 0.5"}
{"variant": "GUUCCGUUGGCGUAAUGGUAAAGCGUCUCCCUCCGAAGGAGAAGACUGCGGGUUCGAGUCCCGUAGGGUACG", "note": "[C22A U35G C66G A69U]", "yeast fitness": "≤ 0.5"}
{"variant": "GUUCCGUUGGCGUAAUGGUAAAGCGUCUCCCUCCUAAGGAGAAGACAGCGGGUUCGAGUCCCGUGCGGAACG", "note": "[C22A U47A A65G]", "yeast fitness": 0.573}
{"variant": "GUUCCGUUGGCGUAAUGGUAAAGCGUCUCCCUCCUAAGGAGAAGACAGCGGGUUCGAGUCCCGUUCGGAACG", "note": "[C22A U47A A65U]", "yeast fitness": "≤ 0.5"}
{"variant": "GUUCCGUUGGCGUAAUGGUAAAGCGUCUCCCUCCUAAGGAGAAGACAGCGGGUUAGAGUCCCGUACGGAACG", "note": "[C22A U47A C55A]", "yeast fitness": "≤ 0.5"}
{"variant": "GUUCCGUUGGCGUAAUGGUAAAGCGUCUCCCUCCUAAGGAGAAGACAACGGGUUCGAGUCCCGUACGGAACG", "note": "[C22A U47A G48A]", "yeast fitness": 0.505}
{"variant": "GUUCCGUUGGCGUAAUGGUAAAGCGUCUCCCUCCUAAGGAGAAGACAACGGGUUCGAGUCCCGUACGGAGCG", "note": "[C22A U47A G48A A70G]", "yeast fitness": "≤ 0.5"}
{"variant": "GUUCCGUUGGCGUAAUGGUAAAGCGUCUCCCUCCUAAGGAGAAGACAGCGGGUUCAAGUUCCGUACGGAACG", "note": "[C22A U47A G56A C60U]", "yeast fitness": "≤ 0.5"}
{"variant": "GUUCCGUUGGCGUAAUGGUAAAGCGUCUCCCUCCUAAGGAGAAGACCGCGGGUUCGAGUCCCGUACGGAACG", "note": "[C22A U47C]", "yeast fitness": 0.882}
{"variant": "GUUCCGUUGGCGUAAUGGUAAAGCGUCUCCCUCCUAAGGAGAAGACCGCGGGUUGGAGUCCCGUACGGAACG", "note": "[C22A U47C C55G]", "yeast fitness": 0.536}
{"variant": "GUUCCGUUGGCGUAAUGGUAAAGCGUCUCCCUCCUAAGGAGAAGACCGCGGGUUCGAGUCGCGUACGGAACG", "note": "[C22A U47C C61G]", "yeast fitness": "≤ 0.5"}
{"variant": "GUUCCGUUGGCGUAAUGGUAAAGCGUCUCCCUCCUAAGGAGAAGACUGCGGGCUCGAGUCCUGUACGGAACG", "note": "[C22A U53C C62U]", "yeast fitness": "≤ 0.5"}
{"variant": "GUUCCGUUGGCGUAAUGGUAAAGCGUCUCCCUCCUAAGGAGAAGACUGCGGGUCCGAGUCCCGUACGGAACG", "note": "[C22A U54C]", "yeast fitness": 0.917}
{"variant": "GUUCCGUUGGCGUAAUGGUAAGGCGUCUCCCUCCUCCGGAGAAGACUGCGGGUUCGAGUCCCGUACGGAACG", "note": "[C22G A36C A37C]", "yeast fitness": "≤ 0.5"}
{"variant": "GUUCCGUUGGCGUAAUGGUAAGGCGUCUCCCUCCUCAGGGGAAGACUGCGGGUUCGACUACCGUACGGAACG", "note": "[C22G A36C A40G G58C C60A]", "yeast fitness": "≤ 0.5"}
{"variant": "GUUCCGUUGGCGUAAUGGUAAGGCGUCUCCCUCCUCAGGAGAAGACUGCGGGUUUGAGUACGGUACGGUACG", "note": "[C22G A36C C55U C60A C62G A69U]", "yeast fitness": 0.563}
{"variant": "GUUCCGUUGGCGUAAUGGUAAGGCGUCUCCCUCCUCAGGAGAAGACUGCGGGUUCGAGUCUCGUACGGAACG", "note": "[C22G A36C C61U]", "yeast fitness": "≤ 0.5"}
{"variant": "GUUCCGUUGGCGUAAUGGUAAGGCGUCUCCCUCCUCAGGAGAAGACAGCGGGUUCGAGUCCCGUACGGCACG", "note": "[C22G A36C U47A A69C]", "yeast fitness": "≤ 0.5"}
{"variant": "GUUCCGUUGGCGUAAUGGUAAGGCGUCUCCCUCCUCAGGAGAAGACAGCGGGUUCGAGUCCCGUAGGGAACG", "note": "[C22G A36C U47A C66G]", "yeast fitness": "≤ 0.5"}
{"variant": "GUUCCGUUGGCGUAAUGGUAAGGCGUCUCCCUCCUGAGGAGAAGACUGCGGGUUCGAGUCCCGUACGGAACG", "note": "[C22G A36G]", "yeast fitness": 0.966}
{"variant": "GUUCCGUUGGCGUAAUGGUAAGGCGUCUCCCUCCUGCGGAGAAGAAUGGGGGUUCGAGUCCCGGACGGAACG", "note": "[C22G A36G A37C C46A C49G U64G]", "yeast fitness": "≤ 0.5"}
{"variant": "GUUCCGUUGGCGUAAUGGUAAGGCGUCUCCCUCCUUAGGAGAAGACUGCGGGUUCGAGUCCCGUACGGAACG", "note": "[C22G A36U]", "yeast fitness": 0.66}
{"variant": "GUUCCGUUGGCGUAAUGGUAAGGCGUCUCCCUCCUACGGAGAAGACUGCGGGUUCGAGUCCCGUACGGAACG", "note": "[C22G A37C]", "yeast fitness": 0.721}
{"variant": "GUUCCGUUGGCGUAAUGGUAAGGCGUCUCCCUCCUACGGAGAAGUCUGCGGGUUCGAGUCCCGUACAGAACG", "note": "[C22G A37C A45U G67A]", "yeast fitness": 0.581}
{"variant": "GUUCCGUUGGCGUAAUGGUAAGGCGUCUCCCUCCUACGGAGAAGACUGCGGGUCCGAGUCCCGUACGGAACG", "note": "[C22G A37C U54C]", "yeast fitness": "≤ 0.5"}
{"variant": "GUUCCGUUGGCGUAAUGGUAAGGCGUCUCCCUCCUAGGGAGAAGACUGCGGGUUCGAGUACCGUACGGAGCG", "note": "[C22G A37G C60A A70G]", "yeast fitness": 0.501}
{"variant": "GUUCCGUUGGCGUAAUGGUAAGGCGUCUCCCUCCUAAGGCGAUGACUGCGGGUUCGAGUCCCGUACGGAACG", "note": "[C22G A40C A43U]", "yeast fitness": "≤ 0.5"}
{"variant": "GUUCCGUUGGCGUAAUGGUAAGGCGUCUCCCUCCUAAGGGGAAGACUGCGGGUUCGAGUCCCGUACGGAUCG", "note": "[C22G A40G A70U]", "yeast fitness": 0.609}
{"variant": "GUUCCGUUGGCGUAAUGGUAAGGCGUCUCCCUCCUAAGGUGAUGACUGCGGGUUCGAGUCUCGUACGGAACG", "note": "[C22G A40U A43U C61U]", "yeast fitness": "≤ 0.5"}
{"variant": "GUUCCGUUGGCGUAAUGGUAAGGCGUCUCCCUCCUAAGGUGAAGACUGCGGGUACGAGUCCCGUACGGAACG", "note": "[C22G A40U U54A]", "yeast fitness": "≤ 0.5"}
{"variant": "GUUCCGUUGGCGUAAUGGUAAGGCGUCUCCCUCCUAAGGAGCAGACUGCGGGUUCGAGUCCCGUUCAGAACG", "note": "[C22G A42C A65U G67A]", "yeast fitness": "≤ 0.5"}
